Experiments:
[1] = system: MCF7; assay: Antiproliferative activity against human MCF7 cells assessed as cell growth inhibition measured after 48 hrs by SRB assay; type: functional
Method in brief: (§1)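 Sulforhodamine B (SRB) cell-staining assay across a panel of human cancer lines. Growth inhibition is reported as GI50.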

[2] = system: HOP-62; assay: Antiproliferative activity against human HOP-62 cells assessed as cell growth inhibition measured after 48 hrs by SRB assay; type: functional; method in brief: as §1
[3] = system: MIA PaCa-2; assay: Antiproliferative activity against human MIA Paca-2 cells assessed as cell growth inhibition measured after 48 hrs by SRB assay; type: functional; method in brief: as §1
[4] = system: SK-OV-3; assay: Antiproliferative activity against human SK-OV-3 cells assessed as cell growth inhibition measured after 48 hrs by SRB assay; type: functional; method in brief: as §1
[5] = system: COLO 205; assay: Antiproliferative activity against human COLO 205 cells assessed as cell growth inhibition measured after 48 hrs by SRB assay; type: functional; method in brief: as §1
[6] = system: HeLa; assay: Antiproliferative activity against human HeLa cells assessed as cell growth inhibition measured after 48 hrs by SRB assay; type: functional; method in brief: as §1
[7] = system: DU-145; assay: Antiproliferative activity against human DU-145 cells assessed as cell growth inhibition measured after 48 hrs by SRB assay; type: functional; method in brief: as §1
[8] = system: K562; assay: Antiproliferative activity against human K562 cells assessed as cell growth inhibition measured after 48 hrs by SRB assay; type: functional; method in brief: as §1
[9] = system: MCF7; assay: Induction of apoptosis in human MCF7 cells assessed as live cells at 50 nM measured after 48 hrs by annexinV-FITC/propidium iodide staining based flow cytometry (reference value: 95 %)
[10] = system: MCF7; assay: Induction of apoptosis in human MCF7 cells assessed as late apoptotic cells at 50 nM measured after 48 hrs by annexinV-FITC/propidium iodide staining based flow cytometry (reference value: 0.6 %)
[11] = Inhibition of porcine brain tubulin polymerization measured after 1 hr in presence of GTP by fluorescence assay; type: tissue-based, Sus scrofa
Method in brief: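 Tubulin assembly followed by the rise in fluorescence (ex 360 nm, em 420 nm) over 1 h at 37 °C. Compounds tested at a final 3 μM with a reference control. IC50 defined as the concentration inhibiting 50% of tubulin assembly. Mean ± SD of two experiments in triplicate.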

[12] = system: MCF7; assay: Induction of apoptosis in human MCF7 cells assessed as early apoptotic cell population at 50 nM measured after 48 hrs by Annexin V-FITC/PI staining based flow cytometry (reference value: 0.7 %)
[13] = system: MCF7; assay: Cell cycle arrest in human MCF7 cells assessed as accumulation at sub-G1 phase at 50 nM measured after 48 hrs by propidium iodide staining based flow cytometry (reference value: 2.4 %); type: functional
Method in brief: (§2)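 MCF-7 cells were treated at 50 and 100 nM for 48 h. Cell-cycle phase distribution (sub-G1, G0/G1, S, G2/M %) was read by flow cytometry against untreated control.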

[14] = system: MCF7; assay: Induction of apoptosis in human MCF7 cells assessed as early apoptotic cells at 50 nM measured after 48 hrs by annexinV-FITC/propidium iodide staining based flow cytometry (reference value: 4.4 %); type: functional
Method in brief: (§3)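 MCF-7 cells were treated at 50 and 100 nM for 48 h. Annexin V-FITC/PI dual staining was read by flow cytometry. Cells were quadrant-gated as UL, UR, LL and LR, with untreated control alongside.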

[15] = system: MCF7; assay: Induction of apoptosis in human MCF7 cells assessed as necrotic cells at 50 nM measured after 48 hrs by annexinV-FITC/propidium iodide staining based flow cytometry (reference value: 0.1 %); type: functional; method in brief: as §3
[16] = species: Sus scrofa; assay: Inhibition of porcine brain tubulin polymerization at 3 uM measured after 1 hr in presence of GTP by fluorescence assay relative to control; type: tissue-based
Method in brief: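 Tubulin polymerization was followed by fluorescence (excitation 360 nm, emission 420 nm) for 1 h at 37 °C. Compounds were at 3 μM final, with and without compound. Values are mean ± SD of two experiments done in triplicate.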

[17] = system: MCF7; assay: Induction of apoptosis in human MCF7 cells assessed as late apoptotic cell population at 50 nM measured after 48 hrs by Annexin V-FITC/PI staining based flow cytometry (reference value: 1 %)
[18] = system: MCF7; assay: Cell cycle arrest in human MCF7 cells assessed as accumulation at G0/G1 phase at 50 nM measured after 48 hrs by propidium iodide staining based flow cytometry (reference value: 85.3 %); type: functional; method in brief: as §2
[19] = system: MCF7; assay: Cell cycle arrest in human MCF7 cells assessed as accumulation at G2/M phase at 50 nM measured after 48 hrs by propidium iodide staining based flow cytometry (reference value: 8.44 %); type: functional; method in brief: as §2
[20] = system: MCF7; assay: Cell cycle arrest in human MCF7 cells assessed as accumulation at S phase at 50 nM measured after 48 hrs by propidium iodide staining based flow cytometry (reference value: 3.1 %); type: functional; method in brief: as §2

| GI50 [1] [nM] | GI50 [3] [nM] | GI50 [4] [nM] | GI50 [5] [nM] | GI50 [6] [nM] | GI50 [7] [nM] | GI50 [8] [nM] | Structure (SMILES) | GI50 [2] [nM] | live cells [9] [%] | late apoptotic cells [10] [%] | IC50 [11] [nM] | Activity [12] [%] | Activity [13] [%] | Activity [14] [%] | Activity [15] [%] | inhibition [16] [%] | Activity [17] [%] | Activity [18] [%] | Activity [19] [%] | Activity [20] [%] |
| --- | --- | --- | --- | --- | --- | --- | --- | --- | --- | --- | --- | --- | --- | --- | --- | --- | --- | --- | --- | --- |
| 19400 | > 100000 | 52600 | > 100000 | 49200 | 64700 | 46800 | COc1ccc(/C=C/C(=O)Nc2c(/C=C\c3cc(OC)c(OC)c(OC)c3)ccc(OC)c2O)cc1[N+](=O)[O-] | 71300 |  |  |  |  |  |  |  |  |  |  |  |  |
| 74 | 97 | 94 | 86 | 90 | 85 | 82 | COc1cc(/C=C/C(=O)Nc2c(/C=C\c3cc(OC)c(OC)c(OC)c3)ccc(OC)c2O)ccc1N | 31 |  |  |  |  |  |  |  |  |  |  |  |  |
| 59500 | 93900 | 17600 | > 100000 | 18100 | > 100000 | 98 | COc1cccc(/C=C/C(=O)Nc2c(/C=C\c3cc(OC)c(OC)c(OC)c3)ccc(OC)c2O)c1 | 65400 |  |  |  |  |  |  |  |  |  |  |  |  |
| 50 | 14300 | 97 | 89 | 91 | 79 | 89 | COc1ccc(/C=C/C(=O)Nc2c(/C=C\c3cc(OC)c(OC)c(OC)c3)ccc(OC)c2O)cc1N | 44 |  |  |  |  |  |  |  |  |  |  |  |  |
| 66 | 78100 | 47500 | 67600 | 24000 | 83 | 23500 | COc1ccc(/C=C\c2cc(OC)c(OC)c(OC)c2)c(NC(=O)/C=C/c2ccc(F)cc2)c1O | 43000 |  |  |  |  |  |  |  |  |  |  |  |  |
| 95 | 23500 | 7900 | 96 | 99 | 75 | 96 | COc1cc(/C=C/C(=O)Nc2c(/C=C\c3cc(OC)c(OC)c(OC)c3)ccc(OC)c2O)ccc1[N+](=O)[O-] | 84 |  |  |  |  |  |  |  |  |  |  |  |  |
| 55500 | > 100000 | 62600 | > 100000 | 38800 | 54100 | 24900 | COc1ccc(/C=C\c2cc(OC)c(OC)c(OC)c2)c(NC(=O)/C=C/c2ccc(Cl)cc2)c1O | 79400 |  |  |  |  |  |  |  |  |  |  |  |  |
| 60 | 98 | 96 | 98 | 90 | 72 | 93 | COc1cc(/C=C/C(=O)Nc2c(/C=C\c3cc(OC)c(OC)c(OC)c3)ccc(OC)c2O)ccc1O | 79 |  |  |  |  |  |  |  |  |  |  |  |  |
| 95 | 46300 | 1800 | > 100000 | 15900 | 117 | 23700 | COc1ccc(/C=C/C(=O)Nc2c(/C=C\c3cc(OC)c(OC)c(OC)c3)ccc(OC)c2O)cc1O | 17100 |  |  |  |  |  |  |  |  |  |  |  |  |
| 83 | 98 | 82 | 18000 | 78.7 | 85 | 91 | C=CCOc1cccc(/C=C/C(=O)Nc2c(/C=C\c3cc(OC)c(OC)c(OC)c3)ccc(OC)c2O)c1 | 60 |  |  |  |  |  |  |  |  |  |  |  |  |

| Structure (SMILES) | GI50 [1] [nM] | GI50 [3] [nM] | GI50 [4] [nM] | GI50 [5] [nM] | GI50 [6] [nM] | GI50 [7] [nM] | GI50 [8] [nM] | GI50 [2] [nM] | live cells [9] [%] | late apoptotic cells [10] [%] | IC50 [11] [nM] | Activity [12] [%] | Activity [13] [%] | Activity [14] [%] | Activity [15] [%] | inhibition [16] [%] | Activity [17] [%] | Activity [18] [%] | Activity [19] [%] | Activity [20] [%] |
| --- | --- | --- | --- | --- | --- | --- | --- | --- | --- | --- | --- | --- | --- | --- | --- | --- | --- | --- | --- | --- |
| COc1ccc(/C=C\c2cc(OC)c(OC)c(OC)c2)cc1O [COMBRETASTATIN A4] | 33 |  | 31600 | 25 | 8 | 46 | 31 | 150 | 65.7 | 3.6 | 1480 | 3.6 | 2.71 | 30.2 | 0.5 | 72.2 | 24.5 | 56.19 | 37.41 | 1.43 |
| COc1ccc(/C=C\c2cc(OC)c(OC)c(OC)c2)c(NC(=O)/C=C/c2ccc([N+](=O)[O-])cc2)c1O | 72 | 40800 | 17000 | 10300 | 15700 | 85 | 97 | 61 |  |  |  |  |  |  |  |  |  |  |  |  |
| COc1ccc(/C=C\c2cc(OC)c(OC)c(OC)c2)c(NC(=O)/C=C/c2ccc(C(F)(F)F)cc2)c1O | 83700 | > 100000 | > 100000 | > 100000 | > 100000 | > 100000 | 58000 | > 100000 |  |  |  |  |  |  |  |  |  |  |  |  |
| COc1ccc(/C=C\c2cc(OC)c(OC)c(OC)c2)c(NC(=O)/C=C/c2cccc(O)c2)c1O | 63 | 98 | 97 | 13400 | 94.9 | 70 | 94 | 82 |  |  |  |  |  |  |  |  |  |  |  |  |
| C#CCOc1cccc(/C=C/C(=O)Nc2c(/C=C\c3cc(OC)c(OC)c(OC)c3)ccc(OC)c2O)c1 | 11600 | > 100000 | > 100000 | > 100000 | > 100000 | 96400 | > 100000 | > 100000 |  |  |  |  |  |  |  |  |  |  |  |  |
| COc1ccc(/C=C\c2cc(OC)c(OC)c(OC)c2)c(NC(=O)/C=C/c2cc(OC)c(OC)c(OC)c2)c1O | 79 | 64500 | 20900 | 76000 | 14900 | 95 | 28000 | 24800 |  |  |  |  |  |  |  |  |  |  |  |  |

From ChEMBL document CHEMBL4715715, “Synthesis and biological evaluation of arylcinnamide linked combretastatin-A4 hybrids as tubulin polymerization inhibitors and apoptosis inducing agents” (Bioorg Med Chem Lett, 2016)
